20 compounds from ChEMBL document CHEMBL1137715, “A facile synthesis of alpha,alpha'-(EE)-bis(benzylidene)-cycloalkanones and their antitubercular evaluations” (2009) can be followed below.

As usually defined, the MIC is the lowest concentration that inhibits growth of the organism.

For assay [1], the system named is Mycobacterium tuberculosis. Kind of assay: Antitubercular activity against Mycobacterium tuberculosis H37Ra after 5 days by microplate alamar blue assay. Type of assay: functional. The settings on record: 120 h. The method, boiled down:
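Microplate Alamar Blue assay on M. tuberculosis H37Ra. A log-phase culture was diluted to a final OD550 nm of 0.05 in Sauton's medium. Test compounds in DMSO were dispensed into 96-well plates, with two-fold dilutions in the initial screen.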
For orientation: The colour change of resazurin is a common sign of viable cells or microbes.

In a further assay the test system is Klebsiella pneumoniae. As to the kind of experiment: Antimicrobial activity against Klebsiella pneumoniae ATCC 27736 after 24 hrs by standard microbroth dilution technique. Type of assay: functional, organism-based. For orientation: In broth dilution the organism is exposed to a series of concentrations in liquid medium.
In the next assay the test system is Pseudomonas aeruginosa. Kind of assay: Antimicrobial activity against Pseudomonas aeruginosa ATCC BAA-427 after 24 hrs by standard microbroth dilution technique. Type of assay: functional, organism-based.
The subject of the next assay is Candida albicans. Kind of assay: Antimicrobial activity against Candida albicans ATCC 1405B after 48 hrs by standard microbroth dilution technique. It is filed as functional.
A further assay relates to Aspergillus fumigatus. As to the kind of experiment: Antimicrobial activity against Aspergillus fumigatus after 72 hrs by standard microbroth dilution technique. It is filed as functional.
Another assay relates to Candida parapsilosis. Kind of assay: Antimicrobial activity against Candida parapsilosis ATCC 22019 after 48 hrs by standard microbroth dilution technique. Type of assay: functional. The settings on record: Lodderomyces parapsilosis, ATCC 22019, 48 h.
The test system of assay [2] is Mycobacterium tuberculosis. As to the kind of experiment: Antitubercular activity against Mycobacterium tuberculosis H37Rv after 24 hrs by agar microdilution method. Type of assay: functional. The procedure, abridged:
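Agar microdilution on M. tuberculosis H37Rv. Two-fold compound dilutions were made in 7H10 agar with OADC. Inoculum came from L–J medium, harvested in 0.85% saline with 0.05% Tween-80. Slants were held 24 h at 37 °C, then streaked with 5×10^4 bacilli per tube and incubated at 37 °C for 30 days. MIC was the concentration giving complete colony inhibition versus medium-only control.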

For a further assay, the system named is Cryptococcus neoformans. Kind of assay: Antimicrobial activity against Cryptococcus neoformans after 72 hrs by standard microbroth dilution technique. It is filed as functional.
The test system of another assay is Escherichia coli. Kind of assay: Antimicrobial activity against Escherichia coli ATCC 9637 after 24 hrs by standard microbroth dilution technique. Type of assay: functional, organism-based.
In a further assay the test system is Staphylococcus aureus. As to the kind of experiment: Antimicrobial activity against Staphylococcus aureus ATCC 25923 after 24 hrs by standard microbroth dilution technique. It is filed as functional, organism-based.

The structures appear in SMILES notation. Converted amounts (≈) assume the structure as drawn. The source made the active and inactive calls. The rule behind the calls is not given here.

As for `O=C1/C(=C/c2ccc([N+](=O)[O-])cc2)CCC/C1=C\c1ccc([N+](=O)[O-])cc1`, the MIC in assay [1] was 3.12 µg/mL (≈ 8.56 µM); against Candida albicans, over 50 µg/mL; with Aspergillus fumigatus, over 50 µg/mL; with Candida parapsilosis, over 50 µg/mL; in [2], 12.5 µg/mL (≈ 34.3 µM); in the assay on Cryptococcus neoformans it was over 50 µg/mL. Moreover, the result with Klebsiella pneumoniae, in the assay with Pseudomonas aeruginosa, in the assay on Escherichia coli and in the assay with Staphylococcus aureus was inactive.

Take `COc1ccc(/C=C2\CC/C(=C\c3ccc(OC)c(OC)c3)C2=O)cc1OC`: the MIC in assay [1] is over 12.5 µg/mL; in the assay with Candida albicans, over 50 µg/mL; against Aspergillus fumigatus, over 50 µg/mL; with Candida parapsilosis, over 50 µg/mL; in [2], over 12.5 µg/mL; in the assay with Cryptococcus neoformans, over 50 µg/mL. Besides, the outcome with Klebsiella pneumoniae, with Pseudomonas aeruginosa, in the assay on Escherichia coli and in the assay with Staphylococcus aureus was inactive.

Take `O=C1/C(=C/c2ccc(Cl)cc2)CCCC/C1=C\c1ccc(Cl)cc1`: the MIC in assay [1] is over 12.5 µg/mL; with Candida albicans, over 50 µg/mL; in the assay on Aspergillus fumigatus it was over 50 µg/mL; in the assay with Candida parapsilosis, over 50 µg/mL; in assay [2] it was over 12.5 µg/mL; in the assay with Cryptococcus neoformans it was over 50 µg/mL. In addition, the result in the assay on Klebsiella pneumoniae, in the assay on Pseudomonas aeruginosa, in the assay on Escherichia coli and with Staphylococcus aureus was inactive.

As for `COc1ccc(/C=C2\CCC/C(=C\c3ccc(OC)c(OC)c3)C2=O)cc1OC`, the MIC in [1] is over 12.5 µg/mL; with Candida albicans, over 50 µg/mL; in the assay on Aspergillus fumigatus it was over 50 µg/mL; against Candida parapsilosis, over 50 µg/mL; in assay [2], over 12.5 µg/mL; with Cryptococcus neoformans it was over 50 µg/mL. The outcome in the assay with Klebsiella pneumoniae, in the assay with Pseudomonas aeruginosa, with Escherichia coli and in the assay on Staphylococcus aureus was inactive.

Take `O=C1/C(=C/c2ccc(Br)cc2)CCCC/C1=C\c1ccc(Br)cc1`: the MIC in [1] was over 12.5 µg/mL; with Candida albicans, over 50 µg/mL; against Aspergillus fumigatus, over 50 µg/mL; with Candida parapsilosis, over 50 µg/mL; in assay [2] it was over 12.5 µg/mL; against Cryptococcus neoformans it was over 50 µg/mL. For the same compound, the result with Klebsiella pneumoniae, with Pseudomonas aeruginosa, with Escherichia coli and in the assay with Staphylococcus aureus was inactive.

As to `O=C1/C(=C/c2ccc(Cl)cc2)CCC/C1=C\c1ccc(Cl)cc1`, the MIC in assay [1] was over 12.5 µg/mL; in the assay on Candida albicans it was over 50 µg/mL; against Aspergillus fumigatus it was over 50 µg/mL; with Candida parapsilosis it was over 50 µg/mL; in assay [2] it was over 12.5 µg/mL; in the assay on Cryptococcus neoformans, over 50 µg/mL. The outcome in the assay with Klebsiella pneumoniae, with Pseudomonas aeruginosa, in the assay with Escherichia coli and with Staphylococcus aureus was inactive.

On to `COc1cc(/C=C2\CCC/C(=C\c3cc(OC)c(OC)c(OC)c3)C2=O)cc(OC)c1OC`, for which the MIC in assay [1] is over 12.5 µg/mL; in the assay on Candida albicans, over 50 µg/mL; with Aspergillus fumigatus it was over 50 µg/mL; in the assay on Candida parapsilosis it was over 50 µg/mL; in [2], over 12.5 µg/mL; against Cryptococcus neoformans, over 50 µg/mL. Also, the outcome with Klebsiella pneumoniae, in the assay with Pseudomonas aeruginosa, with Escherichia coli and with Staphylococcus aureus was inactive.

In assay [2], `CC[C@@H](CO)NCCN[C@@H](CC)CO` [ETHAMBUTOL] registered an MIC of 3.25 µg/mL (≈ 15.9 µM).

Take `COc1ccc(/C=C2\CCCC/C(=C\c3ccc(OC)c(OC)c3)C2=O)cc1OC`: the MIC was over 12.5 µg/mL in [1]; over 50 µg/mL in the assay with Candida albicans; over 50 µg/mL in the assay on Aspergillus fumigatus; over 50 µg/mL with Candida parapsilosis; over 12.5 µg/mL in assay [2]; over 50 µg/mL in the assay on Cryptococcus neoformans. In addition, the outcome in the assay on Klebsiella pneumoniae, in the assay with Pseudomonas aeruginosa, in the assay with Escherichia coli and in the assay with Staphylococcus aureus was inactive.

As for `O=C1CCCCC1C(O)c1ccc([N+](=O)[O-])cc1` (configuration not stated), the MIC in [1] is over 12.5 µg/mL; in the assay on Candida albicans it was over 50 µg/mL; in the assay with Aspergillus fumigatus it was over 50 µg/mL; against Candida parapsilosis it was over 50 µg/mL; in assay [2], 12.5 µg/mL (≈ 50.1 µM); in the assay with Cryptococcus neoformans, over 50 µg/mL. Besides, the outcome in the assay with Klebsiella pneumoniae, in the assay on Pseudomonas aeruginosa, in the assay with Escherichia coli and in the assay with Staphylococcus aureus was inactive.

In the case of `O=C1CCCCC1C(O)c1cccc([N+](=O)[O-])c1` (configuration not stated), the MIC in [1] was over 12.5 µg/mL; with Candida albicans it was over 50 µg/mL; in the assay on Aspergillus fumigatus, over 50 µg/mL; in the assay on Candida parapsilosis it was over 50 µg/mL; in assay [2] it was 12.5 µg/mL (≈ 50.1 µM); against Cryptococcus neoformans it was over 50 µg/mL. Besides, the outcome in the assay with Klebsiella pneumoniae, in the assay on Pseudomonas aeruginosa, with Escherichia coli and with Staphylococcus aureus was inactive.

With `O=C1/C(=C/c2ccc(OCc3ccccc3)cc2)CCC/C1=C\c1ccc(OCc2ccccc2)cc1`, the MIC in assay [1] is over 12.5 µg/mL; against Candida albicans, over 50 µg/mL; with Aspergillus fumigatus it was over 50 µg/mL; in the assay with Candida parapsilosis, over 50 µg/mL; in [2] it was over 12.5 µg/mL; with Cryptococcus neoformans it was over 50 µg/mL. Besides, the result in the assay with Klebsiella pneumoniae, in the assay with Pseudomonas aeruginosa, in the assay on Escherichia coli and with Staphylococcus aureus was inactive.

Turning to `COc1ccc(/C=C2\CCCC/C(=C\c3ccc(OC)cc3)C2=O)cc1`, the MIC is 6.25 µg/mL (≈ 17.9 µM) in assay [1]; over 50 µg/mL against Candida albicans; over 50 µg/mL with Aspergillus fumigatus; over 50 µg/mL in the assay on Candida parapsilosis; over 12.5 µg/mL in assay [2]; over 50 µg/mL against Cryptococcus neoformans. Further, the outcome with Klebsiella pneumoniae, with Pseudomonas aeruginosa, with Escherichia coli and in the assay with Staphylococcus aureus was inactive.

Take `O=C1/C(=C/c2ccco2)CCC/C1=C\c1ccco1`: the MIC in assay [1] was over 12.5 µg/mL; against Candida albicans, over 50 µg/mL; in the assay on Aspergillus fumigatus, over 50 µg/mL; against Candida parapsilosis it was over 50 µg/mL; in assay [2] it was over 12.5 µg/mL; with Cryptococcus neoformans, over 50 µg/mL. For the same compound, the outcome in the assay with Klebsiella pneumoniae, in the assay with Pseudomonas aeruginosa, in the assay on Escherichia coli and in the assay on Staphylococcus aureus was inactive.

Turning to `O=C1/C(=C/c2ccc(F)cc2)CCC/C1=C\c1ccc(F)cc1`, the MIC in assay [1] is 12.5 µg/mL (≈ 40.3 µM); with Candida albicans, over 50 µg/mL; in the assay with Aspergillus fumigatus it was over 50 µg/mL; against Candida parapsilosis it was over 50 µg/mL; in [2], over 12.5 µg/mL; against Cryptococcus neoformans, over 50 µg/mL. Moreover, the outcome in the assay on Klebsiella pneumoniae, in the assay with Pseudomonas aeruginosa, in the assay with Escherichia coli and with Staphylococcus aureus was inactive.

For the compound `O=C1CCCCC1C(O)c1ccccc1[N+](=O)[O-]` (configuration not stated), the MIC was over 12.5 µg/mL in assay [1]; over 50 µg/mL in the assay with Candida albicans; over 50 µg/mL against Aspergillus fumigatus; over 50 µg/mL against Candida parapsilosis; over 12.5 µg/mL in assay [2]; over 50 µg/mL against Cryptococcus neoformans. For the same compound, the result in the assay on Klebsiella pneumoniae, with Pseudomonas aeruginosa, in the assay with Escherichia coli and in the assay with Staphylococcus aureus was inactive.

With `O=C1/C(=C/c2ccccc2)CCC/C1=C\c1ccccc1` [2,6-DIBENZYLIDENECYCLOHEXANONE], the MIC in [1] was over 12.5 µg/mL; against Candida albicans, over 50 µg/mL; against Aspergillus fumigatus, over 50 µg/mL; in the assay with Candida parapsilosis, over 50 µg/mL; in [2] it was 6.25 µg/mL (≈ 22.8 µM); against Cryptococcus neoformans, over 50 µg/mL. Also, the outcome in the assay on Klebsiella pneumoniae, with Pseudomonas aeruginosa, in the assay on Escherichia coli and with Staphylococcus aureus was inactive.

As to `O=[N+]([O-])c1ccc(/C=C2\CCC/C(=C\c3ccc([N+](=O)[O-])cc3)C2O)cc1`, the MIC in assay [1] was over 12.5 µg/mL; with Candida albicans it was over 50 µg/mL; against Aspergillus fumigatus, over 50 µg/mL; against Candida parapsilosis, over 50 µg/mL; in assay [2], over 12.5 µg/mL; against Cryptococcus neoformans, over 50 µg/mL. Also, the outcome in the assay on Klebsiella pneumoniae, in the assay on Pseudomonas aeruginosa, with Escherichia coli and in the assay with Staphylococcus aureus was inactive.

Take `O=C1CCCCC1C(O)c1ccc(Br)cc1` (configuration not stated): the MIC in [1] was over 12.5 µg/mL; against Candida albicans, over 50 µg/mL; against Aspergillus fumigatus, over 50 µg/mL; against Candida parapsilosis it was over 50 µg/mL; in [2], 12.5 µg/mL (≈ 44.1 µM); in the assay on Cryptococcus neoformans, over 50 µg/mL. Further, the result in the assay on Klebsiella pneumoniae, with Pseudomonas aeruginosa, with Escherichia coli and in the assay on Staphylococcus aureus was inactive.

In assay [2], `NNC(=O)c1ccncc1` [ISONIAZID] returned an MIC of 0.75 µg/mL (≈ 5.47 µM).
